Screening results (PubChem BioAssay)
Shown are actives, neighbours in structure and some others; about 2.3% of the full set was active somewhere.
TRPC6 act: mouse TRPC6 channel activators, primary screen, cell-based, HEK293, membrane potential dye. Short transient receptor potential channel 6 (Mus musculus), Q61143. HEK293-TRPC6 membrane potential dye fluorescence; hits give high values. B-score at 10 µM. actives 0.13% (n = 310,000). AID 2550, 2010;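 active = B-score of the integrated fluorescence ratio above library mean plus 3 SD, and starting fluorescence ratio within library mean plus 5 SD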;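 note: higher score means more depolarization so channel activation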
TRPC4 act: activators of mouse TRPC4 channel, primary screen, Fluo4 calcium, HEK293 TRPC4beta/mu-opioid cells | Short transient receptor potential channel 4 (Mus musculus), Q9QUQ5 | Fluo4 calcium fluorescence; hits give high values | B-score at 10 µM | actives 0.49% (n = 310,000) | AID 2237, 2010;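 active = B-score above 5 SD of library B-scores, and initial fluorescence ratio not above library mean plus 5 SD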;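 note: positive B-score marks a calcium rise read as TRPC4 activation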
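System: HEK293 cells stably co-expressing mouse TRPC4beta and mu-opioid receptor; Schedule: Fluo4 dye loading 45 min at room temperature, 110 s recording; Detection: Fluo4 fluorescence, kinetic; Evaluation: B-scored integrated calcium fluorescence ratio; Controls: buffer (low) and maximal DAMGO (high).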
TRPC6 inhibitor: mouse TRPC6 channel inhibitors, primary screen, cell-based, HEK293, membrane potential dye; actives 1.1% (n = 310,000); B-score at 10 µM; ACh-evoked depolarization; hits give low values; AID 2553, 2010; Short transient receptor potential channel 6 (Mus musculus), Q61143;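 active = B-score under library mean minus 3 SD, initial fluorescence not abnormally high, positive integrated signal ratio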;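 note: B-score derived from integrated fluorescence ratio over the kinetic read; more negative B-score means stronger inhibition of depolarization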
TRPC4 block: inhibitors of mouse TRPC4 channel, primary screen, Fluo4 calcium, HEK293 TRPC4beta/mu-opioid cells | AID 2247, 2010 | B-score at 10 µM | actives 0.39% (n = 300,000) | Short transient receptor potential channel 4 (Mus musculus), Q9QUQ5 | DAMGO-evoked Fluo4 calcium flux; hits give low values;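 active = B-score over 3 SD under the library average, no early fluorescence shift, positive overall ratio signal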
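Assay system: HEK293 cells with stable TRPC4beta plus mu-opioid receptor expression; Probe or stimulus: DAMGO in two steps, submaximal then maximal; Dosing: single-point compound dosing; Measured by: Fluo4 calcium-dye fluorescence, kinetic read; Read-out basis: B score from integrated Fluo4 fluorescence ratio.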
TRPC4 PAM: positive allosteric modulators of TRPC4, primary screen, cell-based, mouse TRPC4beta, HEK293 mu-opioid, Fluo-4 calcium | DAMGO EC20, Fluo-4 Ca2+ flux; hits give high values | B-score at 10 µM | actives 0.42% (n = 310,000) | AID 2227, 2009;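 active = B-score of calcium response area above 5 SD of library B-scores, with initial fluorescence ratio within 5 SD of library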;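 note: B-score of integrated fluorescence ratio over time as area under calcium response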
TRPC4 sel inh 2: mouse TRPC4 off-target activity of TRPC6 inhibitors, second screen; shares compounds with TRPC6 inhibitor; HEK293 TRPC4/MOR, membrane potential dye fluorescence; channel activated by saturating DAMGO dose; actives 42% (n = 920); inhibition, % at 10 µM;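 active = compounds whose fluorescence signal differed from control wells by over 3 SD, either direction, in both duplicate plates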
TRPC4 spec: mouse TRPC4 modulation by TRPC6 hits, confirmation, selectivity assay for TRPC6 inhibitor project, cell-based, HEK293 TRPC4/mu-opioid, membrane potential dye; activity change, negative = inhibition, % at 10 µM; shares compounds with TRPC6 inhibitor; actives 61% (n = 920); membrane potential fluorescence;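 active = rise or fall in signal beyond 3 SD of buffer-only wells in both replicate plates, either sign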;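 note: integrated kinetic ratio of fluorescence range over baseline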
HEK293 MPD ctr 2-1: nonspecific membrane potential effects, parental HEK293, confirmation, counter-screen for TRPC6 inhibitor project, cell-based, second counter screen. signal change vs control, % at 10 µM. actives 31% (n = 920). parental HEK293 membrane potential dye fluorescence; maximal acetylcholine challenge after compound addition. shares compounds with TRPC6 inhibitor. AID 2779, 2010;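 active = membrane potential signal moving either way by over 3 SD of the maximum-effect control, in both duplicate plates, meaning non-specific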
HEK293 MPD ctr-1: membrane potential modulation in parental HEK293, confirmation, counter-screen for TRPC6 inhibitor project, cell-based; shares compounds with TRPC6 inhibitor; parental HEK293 membrane potential dye fluorescence; membrane potential signal change, % at 10 µM; actives 60% (n = 920); AID 2780, 2010;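 active = membrane potential signal shifting up or down by more than 3 SD of buffer-only wells, on both duplicate plates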
HEK293 MPD ctr-2: parental HEK293 membrane potential modulation, confirmation, counter-screen for TRPC6 modulator project, cell-based; shares compounds with TRPC6 inhibitor; membrane potential signal change, % at 10 µM; membrane potential dye fluorescence; actives 51% (n = 2,400);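 active = membrane potential signal moves up or down beyond 5 SD from buffer-only wells, on both duplicate plates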
HEK293 MPD ctr 2-2: second counter-screen for TRPC6 modulators: effect in parental HEK293 cells | shares compounds with TRPC6 inhibitor | membrane potential dye fluorescence; after compound, maximal acetylcholine stimulation | inhibition, % at 10 µM | actives 14% (n = 2,400);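 active = membrane potential signal drops by more than 5 SD from the mean control signal, in both duplicate plates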;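 note: plate controls were acetylcholine ECmax control wells for no effect and buffer only wells for full effect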
TRPC4 ctr mod: TRPC4 modulation by TRPC6 hit compounds, confirmation, selectivity assay for TRPC6 modulator project, cell-based, HEK293 TRPC4/mu-opioid, membrane potential dye, mouse; membrane potential fluorescence; shares compounds with TRPC6 inhibitor; actives 69% (n = 2,400); percent change from control (negative = decrease, positive = increase), % at 10 µM; AID 488927, 2010;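 active = membrane potential signal moved up or down beyond 5 SD of buffer control wells, in both duplicate plates, actives on both sides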;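 note: plate controls were assay buffer wells for no effect and DAMGO maximal-effect wells for full effect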
TRPC4/MOR inh 2: second selectivity test of TRPC6 modulators against mouse TRPC4; shares compounds with TRPC6 inhibitor; HEK293 TRPC4/mu-opioid, membrane potential dye fluorescence; stimulated with maximal-effect DAMGO; inhibition, % at 10 µM; actives 55% (n = 2,400);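 active = drop in membrane potential signal beyond 5 SD of the control wells in both duplicate plates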;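 note: TRPC4 counter screen for TRPC6 hits run under conditions tuned for TRPC6 not TRPC4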
TRPC6 inh conf: mouse TRPC6 channel inhibitors, confirmation, HEK293 cells, membrane potential dye, duplicate; inhibition, % at 10 µM; actives 43% (n = 3,300); ACh-evoked depolarization; shares compounds with TRPC6 inhibitor; AID 488960, 2010;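 active = fluorescence ratio falls more than 5 SD below the full-stimulation control mean, in both duplicate runs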;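 note: integrated fluorescence ratio of peak minus minimum over baseline after agonist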
TRPC6 act conf: mouse TRPC6 channel activators, confirmation, HEK293 cells, membrane potential dye, duplicate | AID 488961, 2010 | activation, % at 10 µM | shares compounds with TRPC6 inhibitor | actives 11% (n = 2,800) | HEK293-TRPC6 membrane potential dye fluorescence, FDSS;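 active = ratio signal rise beyond 5 SD above unstimulated control wells' mean, seen in both duplicate runs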;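 note: plate controls were buffer EC0 wells for no effect and acetylcholine ECmax response for full effect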
An asterisk follows results filed as active; i = inactive; / = no result shown.

SMILES	TRPC6 act	TRPC4 act	TRPC6 inhibitor	TRPC4 block	TRPC4 PAM	HEK293 MPD ctr-2	HEK293 MPD ctr 2-2	TRPC4 ctr mod	TRPC4/MOR inh 2	TRPC6 inh conf	TRPC6 act conf	others
CCN(CC)c1ccc(C=C2C(=O)OC3(CCCCC3)OC2=O)cc1	59*	i	i	i	i	724%*	i	162%*	i	i	188%*
Cc1cc(-n2cccn2)ccc1CN1CCN(CC(C)C)C(CCO)C1 (centres undefined)	i	i	-8.3*	i	i	/	/	/	/	58%*	i	TRPC4 sel inh 2=i;TRPC4 spec=4.3%*;HEK293 MPD ctr 2-1=26%*;HEK293 MPD ctr-1=5.6%*
N#CC1=C(N)SC(C(=O)c2ccccc2)C1c1cccs1 (centres undefined)	i	i	i	i	i	/	/	/	/	/	/
O=C1CC(c2ccc(Cl)c(Cl)c2)CC(O)=C1C=NCCN1CCNCC1 (centres undefined)	i	i	-5.9*	i	i	i	i	9.5%*	i	i	/
CCOC(=O)CSc1nc2ccsc2c(=O)n1C1CCN(C(=O)OCC)CC1	15*	i	-6.8*	i	i	133%*	i	34%*	i	i	60%*
Cc1cc(CN(C)C(=O)c2ccc(OC3CCN(CCc4ccccc4)CC3)cc2)on1	i	i	i	i	i	/	/	/	/	/	/
O=C(C1CCCCC1)N1CCN(S(=O)(=O)c2cccc([N+](=O)[O-])c2)CC1	i	i	i	i	i	/	/	/	/	/	/
COc1ccc(-c2cc(C#N)nc(N3CCN(C)CC3)n2)cc1	i	i	i	i	i	/	/	/	/	/	/
CSCCC(NS(=O)(=O)c1ccccc1F)C(=O)OCc1ccccc1Cl (centres undefined)	i	i	i	i	i	/	/	/	/	/	/
O=C(Nc1ccc(F)c(F)c1)C1=COCCO1	i	i	i	i	i	/	/	/	/	/	/
COc1ccccc1N1CCN(C(=O)CSc2nc(C)cc(=O)[nH]2)CC1	i	i	-6.9*	i	i	/	/	/	/	i	i	TRPC4 sel inh 2=i;TRPC4 spec=i;HEK293 MPD ctr 2-1=i;HEK293 MPD ctr-1=i
CN(C)CCCN(C(=O)c1ccc(C(=O)c2ccccc2)cc1)c1nc2cc3c(cc2s1)OCCO3	i	i	i	i	i	/	/	/	/	/	/
CN(c1ccc(C(=O)NC2CCCCC2)cc1)S(=O)(=O)c1ccccc1	i	i	i	i	i	/	/	/	/	/	/
Cc1c(Cl)ccc2c(C(=O)NC(C)c3ccncc3)cc(-c3ccncc3)nc12 (centres undefined)	i	i	i	i	i	/	/	/	/	/	/
CCN1CCN(c2ncc(C(=O)Nc3cc(Cl)c(OC)cc3OC)c3ccccc23)CC1	i	61*	i	i	i	/	/	/	/	/	/
CCOC(=O)C1=C(O)c2ccccc2C(=O)/C1=C\c1ccc(CC)cc1	15*	i	i	i	i	552%*	i	130%*	i	i	182%*
Cc1cc(N2CCN(S(=O)(=O)c3ccccc3)CC2)c2ccccc2n1	i	i	-8.9*	i	i	-187%*	i	-31%*	68%*	48%*	i
COc1ccc(NC(=O)COc2ccccc2C(=O)NCC(c2ccccc2)N(C)C)cc1Cl (centres undefined)	i	45*	-5.3*	i	i	i	i	i	86%*	48%*	i
CCN(CC)c1ccc(NC(=O)C2CCCC2)cc1	i	i	-5.8*	i	i	i	i	i	i	i	i
CC(C)CC1CCCCC1OC(=O)C[N+]1(C)CCCCC1 (centres undefined)	i	i	-8.7*	i	i	/	/	/	/	87%*	i	TRPC4 sel inh 2=i;TRPC4 spec=i;HEK293 MPD ctr 2-1=16%*;HEK293 MPD ctr-1=i
CCOC(=O)C1=C(N)OC2=C(C(=O)CC(C)(C)C2)C1c1ccc(C)s1 (centres undefined)	i	i	i	i	i	/	/	/	/	/	/
CC(C)C(NC(=O)c1ccccc1)c1nnc(SCC(=O)NC2CCCC2)n1C (centres undefined)	i	i	i	i	i	/	/	/	/	/	/
COc1ccccc1-n1c(-c2ccccc2)c[n+]2c1CCc1ccccc1-2	i	i	-9.9*	i	i	92%*	i	20%*	40%*	77%*	i	TRPC4 sel inh 2=i;TRPC4 spec=1.8%*;HEK293 MPD ctr 2-1=i;HEK293 MPD ctr-1=i
CC(=O)Nc1cccc(NC(=S)Nc2cccc(Cl)c2Cl)c1	i	i	i	i	i	/	/	/	/	/	/
